Results from PMC8367640 (Journal of Applied Glycoscience, 2021).

Tested on: BlAga3
Assay: HPAEC-PAD of released products
Type: biochemical, Bifidobacterium longum subsp. longum
Conditions: 50 mM sodium acetate pH 6.0, 45 °C, 20 min
In short: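 His-tagged recombinant BlAga3, TALON-purified (50 mM imidazole fraction, desalted). Enzyme in 50 mM sodium acetate pH 6.0 at 45 °C for 20 min: 0.20 μg/mL with 0.1–10 mM α-D-Gal-(1→3)-L-Ara, or 0.79 μg/mL with 1.0–50 mM raffinose. Stopped with 5 % TCA; released sugars quantified by HPAEC-PAD (NaOH/sodium acetate gradient).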

Compound	Km (0.1–10 mM substrate) [mM]	Km (1.0-50 mM substrate) [mM]
OC[C@H]1O[C@H](O[C@H]2[C@@H](O)COC(O)[C@@H]2O)[C@H](O)[C@@H](O)[C@H]1O (stereo partly drawn) [GA, α-D-Gal-(1→3)-L-Ara]	0.774 ± 0.014	–
OC[C@H]1O[C@H](OC[C@H]2O[C@H](O[C@]3(CO)O[C@H](CO)[C@@H](O)[C@@H]3O)[C@H](O)[C@@H](O)[C@@H]2O)[C@H](O)[C@@H](O)[C@H]1O [Raffinose]	–	29.5 ± 1
